The source of these data is ChEMBL document CHEMBL4052583, “A Potent, Selective, and Orally Bioavailable HCV NS5A Inhibitor for Treatment of Hepatitis C Virus: (S)-1-((R)-2-(Cyclopropanecarboxamido)-2-phenylacetyl)-N-(4-phenylthiazol-2-yl)pyrrolidine-2-carboxamide” (J Med Chem, 2017).

Data set [1] can be described thus: Inhibition of NS5A in HCV genotype 1b Ava5 infected in human HuH7 cells containing Ava5-EG(D4AB)SEAP subgenomic replicons assessed as reduction in viral replicon growth incubated for 1 day by Phospha-light assay method. As to conditions: Hepatitis C virus, Ava5, 24 h. The format is cell-based, Hepatitis C virus subtype 1b. Background: In antiviral work, replicon cells carry a viral genome segment that copies itself.

Data set [2] can be described thus: Volume of distribution at steady state in Sprague-Dawley rat at 1 mg/kg, iv after 1 to 24 hrs by HPLC-MS/MS method. The format is ADME, organism-based. As to conditions: in vivo, read-out: Vdss. A digest of the protocol: (§1)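 Rats received a single intravenous dose of 1 mg/kg. Clearance (mL/min/kg), steady-state volume of distribution (L/kg), half-life (h) and AUC (ng/mL×h) were reported as mean ± spread.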

The nature of data set [3]: Half life in Sprague-Dawley rat at 1 mg/kg, iv after 1 to 24 hrs by HPLC-MS/MS method. Type of data set: ADME, organism-based. The conditions noted are these: in vivo. Put shortly:
as §1

Data set [4] can be described thus: AUC in Sprague-Dawley rat at 1 mg/kg, iv after 1 to 24 hrs by HPLC-MS/MS method. The format is ADME, organism-based. The conditions noted are these: in vivo. A digest of the protocol:
as §1

Data set [5] in a line: Clearance in Sprague-Dawley rat at 1 mg/kg, iv after 1 to 24 hrs by HPLC-MS/MS method. Type of data set: ADME, organism-based. The conditions noted are these: in vivo. Put shortly: as §1
A short description of data set [6]: Cytotoxic activity against human HuH7 cells containing HCV subgenomic replicons Ava5-EG(D4AB)SEAP by MTS assay. The format is cell-based, Huh-7.
The nature of data set [7]: Cmax in Sprague-Dawley rat at 5 mg/kg, po after 1 to 24 hrs by HPLC-MS/MS method. On the set-up: dose 5 mg/kg, route oral. As to conditions: in vivo. Type of data set: ADME, organism-based. A digest of the protocol:
(§2)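 Rats were dosed orally at 5 mg/kg. Tmax (h), Cmax (ng/mL), AUC (ng/mL×h) and oral bioavailability F (%) were reported.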

Data set [8] is described as follows: Oral bioavailability in Sprague-Dawley rat at 5 mg/kg after 1 to 24 hrs by HPLC-MS/MS method. The format is ADME, organism-based. The conditions noted are these: in vivo. Put shortly:
as §2

The nature of data set [9]: AUC in Sprague-Dawley rat at 5 mg/kg, po after 1 to 24 hrs by HPLC-MS/MS method. Type of data set: ADME, organism-based. As to conditions: in vivo. Put shortly:
as §2

Data set [10] can be described thus: Tmax in Sprague-Dawley rat at 5 mg/kg, po after 1 to 24 hrs by HPLC-MS/MS method. The format is ADME, organism-based. The conditions noted are these: in vivo. A digest of the protocol:
as §2

Data set [11] in a line: Half life in Sprague-Dawley rat at 5 mg/kg, po after 1 to 24 hrs by HPLC-MS/MS method. The format is ADME, organism-based. As to conditions: in vivo.
Data set [12] is described as follows: Selectivity index, ratio of CC50 for cytotoxic activity against human HuH7 cells containing HCV subgenomic replicons Ava5-EG(D4AB)SEAP to IC50 for inhibition of NS5A in HCV genotype 1b Ava5 infected in human HuH7 cells containing Ava5-EG(D4AB)SEAP subgenomic replicons.

In general, EC50 refers to the midpoint of the concentration-response curve. The term half-life denotes how long it takes for the measured level to halve. Low readings indicate rapid decline, high ones slow decline. Broadly, the AUC is the area under the concentration-time curve, a measure of exposure. Higher therefore signals high exposure. Usually clearance stands for a measure of how efficiently the substance is removed, as volume per time. High values mean efficient removal, low ones inefficient removal. One may read the CC50 as the concentration at which the toxic effect on the cells reaches its halfway point. What is called Cmax is the highest concentration seen after dosing. As a reminder, the bioavailability is dose-corrected exposure relative to a reference, in per cent. Read a high bioavailability as much systemic uptake. For orientation: Tmax means the time at which the peak concentration occurs. Turning to `O=C(N[C@@H](C(=O)N1CCC[C@H]1C(=O)Nc1nc(-c2ccccc2)cs1)c1ccccc1)c1ccncc1`, the 50% effective concentration (EC50) in data set [1] amounted to 3.8 nM. Also, the Vd in [2] was determined as 1.8 L/kg. Besides, the half-life in data set [3] is 0.5 h; in data set [11] it was 4.5 h. The results for the exposure (AUC) in data set [4] and in data set [9] were 296 ng·h/mL and 125 ng·h/mL, respectively. The clearance in [5] is 62.2 mL/min/kg. The same compound had a CC50 in data set [6] greater than 50000 nM. In data set [7], this compound had a Cmax of 58.3 ng/mL. The compound further yielded a bioavailability in [8] of 10.1%. For the same compound, the Tmax in data set [10] worked out at 0.7 h.

For `O=C(N[C@@H](C(=O)N1CCC[C@H]1C(=O)Nc1nc(-c2ccccc2)cs1)c1ccccc1)c1ccccc1`, in data set [1], the EC50 turned out to be 15 nM. Besides, the Vd in data set [2] amounted to 4.2 L/kg. Also, the values for the half-life in data set [3] and in [11] were 2.3 h and 2.7 h, respectively. Moreover, the AUC in [4] worked out at 367 ng·h/mL; in data set [9], 588 ng·h/mL. In addition, the clearance in data set [5] is 44.8 mL/min/kg. This compound also returned a half-maximal cytotoxic concentration (CC50) in data set [6] greater than 50000 nM. Moreover, the Cmax in data set [7] was found to be 109 ng/mL. The same compound came in with a bioavailability in data set [8] of 31%. Further, in data set [10], the Tmax amounted to 2.3 h.

Regarding `O=C(Nc1nc(-c2ccccc2)cs1)[C@@H]1CCCN1C(=O)[C@H](NC(=O)N1CCCC1)c1ccccc1`, the concentration for a half-maximal effect (EC50) in data set [1] was 3.1 nM. Further, the Vd in data set [2] turned out to be 1.1 L/kg. The half-life in data set [3] is 0.5 h; in data set [11], 2.4 h. Moreover, the AUC in data set [4] is 311 ng·h/mL; in data set [9], 288 ng·h/mL. Moreover, in data set [5], the clearance came out at 55.1 mL/min/kg. Further, in data set [6], the CC50 was greater than 50000 nM. In data set [7], this compound showed a Cmax of 63.9 ng/mL. The compound also had a bioavailability in [8] of 20.4%. The time of peak concentration (Tmax) in data set [10] came out at 2.8 h.

As for `O=C(Nc1nc(-c2ccccc2)cs1)[C@@H]1CCCN1C(=O)[C@H](NC(=O)N1CCOCC1)c1ccccc1`, in data set [1], the EC50 came to 0.92 nM. Besides, the Vd in [2] was 1.04 L/kg. The half-life in data set [3] was 0.46 h; in data set [11], 1.6 h. The results for the AUC in data set [4] and in data set [9] were 436 ng·h/mL and 404 ng·h/mL, respectively. Moreover, the clearance in data set [5] was 38.4 mL/min/kg. Moreover, in data set [6], the CC50 is greater than 50000 nM. For the same compound, the maximum concentration (Cmax) in data set [7] was determined as 247 ng/mL. Further, the bioavailability in data set [8] worked out at 18.7%. Further, the time to peak (Tmax) in [10] came out at 0.8 h.

For the compound `O=C(N[C@@H](C(=O)N1CCC[C@H]1C(=O)Nc1nc(-c2ccccc2)cs1)c1ccccc1)C1CC1`, the EC50 in data set [1] worked out at 4.6 nM. Besides, the Vd in [2] stood at 1.32 L/kg. Also, the figures for the half-life in data set [3] and in data set [11] were 1.3 h and 2.8 h, respectively. The AUC in data set [4] stood at 635 ng·h/mL; in [9] it was 1440 ng·h/mL. Moreover, the clearance in [5] was 27.1 mL/min/kg. Moreover, the CC50 in data set [6] is greater than 50000 nM. For the same compound, the “Ratio CC50/EC50” value in data set [12] is given as greater than 10000. The compound further came in with a Cmax in data set [7] of 260 ng/mL. Moreover, in data set [8], the bioavailability is 45%. Also, in data set [10], the Tmax came out at 0.8 h.
